Results from ChEMBL document CHEMBL4689842, “EUbOPEN Chemogenomics Library wave 1” (2021).

What was measured:
Fibroblast = experiment: Incucyte cell viability with human fibroblast; assay type: toxicity, cell-based; conditions: 10 µM, compound concentration 10 uM; note: filed as whole numbers so only -1 and 0 and 1 occur
HEK-293T = experiment: Multiplex assay against HEK293T; assay type: toxicity, cell-based; conditions: human;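 for Population Tubulin-Different-Phenotype (%): share of the cells with healthy nuclei that show this phenotype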
Procedure, shortened: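 Live cells were stained at seeding with Hoechst33342, BioTracker Green Microtubule Cytoskeleton Dye, MitoTracker Red and Annexin V Alexa Fluor 680. Following compound addition, they were imaged on a CQ1 microscope at 37°C and 5% CO2 and gated by CellPathfinder machine learning into Hoechst high-intensity objects or normal cells, with normal cells split into healthy, pyknosed or fragmented nuclei and pyknosed cells into mitotic or apoptotic. Tubulin, mitochondrial-mass and membrane-permeability phenotypes are per cents of healthy-nucleus cells.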

[1] = 12 h, 1 µM, compound concentration 1 uM, replicate 1
[2] = 12 h, 1 µM, compound concentration 1 uM, replicate 2
[3] = 12 h, 10 µM, compound concentration 10 uM, replicate 1
[4] = 12 h, 10 µM, compound concentration 10 uM, replicate 2
[5] = 24 h, 1 µM, compound concentration 1 uM, replicate 1
[6] = 24 h, 1 µM, compound concentration 1 uM, replicate 2
[7] = 24 h, 10 µM, compound concentration 10 uM, replicate 1
[8] = 24 h, 10 µM, compound concentration 10 uM, replicate 2
[9] = 48 h, 1 µM, compound concentration 1 uM, replicate 1
[10] = 48 h, 1 µM, compound concentration 1 uM, replicate 2
[11] = 48 h, 10 µM, compound concentration 10 uM, replicate 1
[12] = 48 h, 10 µM, compound concentration 10 uM, replicate 2

With `CN(c1cc(C(F)(F)F)nc(OCCC(=O)O)n1)c1cccc2c1CCC2` the “Growth Rate” value (Fibroblast; 0 h, replicate number 1, timepoint 0 hours) was 1, the “Growth Rate” value (Fibroblast; 0 h, replicate number 2, timepoint 0 hours) was 0 and the “Growth Rate” value (Fibroblast; 6 h, replicate number 1, timepoint 6 hours) was 0. The “Growth Rate” value (Fibroblast; 12 h, replicate number 1, timepoint 12 hours) was 1, the “Growth Rate” value (Fibroblast; 18 h, replicate number 1, timepoint 18 hours) was 0 and the “Growth Rate” value (Fibroblast; 24 h, replicate number 1, timepoint 24 hours) was 0. The “Growth Rate” value (Fibroblast; 24 h, replicate number 2, timepoint 24 hours) was 1, the “Population Apoptotic (%)” value (HEK-293T; [1]) was 44% and the “Population Fragmented Nuclei (%)” value (HEK-293T; [1]) was 21%. The “Population Healthy Nuclei (%)” value (HEK-293T; [1]) was 34%, the “Population Hoechst High Intensity Objects (%)” value (HEK-293T; [1]) was 14% and the “Population Membrane Permeable-Phenotype (%)” value (HEK-293T; [1]) was 3%. For the same molecule, the “Population Mitochondria Different-Phenotype (%)” value (HEK-293T; [1]) was 67%, the “Population Mitotic Cells (%)” value (HEK-293T; [1]) was 55% and the “Population Normal (%)” value (HEK-293T; [1]) was 85%. The “Population Pyknosed Nuclei (%)” value (HEK-293T; [1]) was 44%, the “Population Tubulin-Different-Phenotype (%)” value (HEK-293T; [1]) was 29% and the “Total Cell Count” value (HEK-293T; [1]) was 189. For the same molecule, the “Population Apoptotic (%)” value (HEK-293T; [2]) was 12%, the “Population Fragmented Nuclei (%)” value (HEK-293T; [2]) was 4% and the “Population Healthy Nuclei (%)” value (HEK-293T; [2]) was 49%. The “Population Hoechst High Intensity Objects (%)” value (HEK-293T; [2]) was 4%, the “Population Membrane Permeable-Phenotype (%)” value (HEK-293T; [2]) was 8% and the “Population Mitochondria Different-Phenotype (%)” value (HEK-293T; [2]) was 15%. For the same molecule, the “Population Mitotic Cells (%)” value (HEK-293T; [2]) was 87%, the “Population Normal (%)” value (HEK-293T; [2]) was 95% and the “Population Pyknosed Nuclei (%)” value (HEK-293T; [2]) was 46%. The “Population Tubulin-Different-Phenotype (%)” value (HEK-293T; [2]) was 14%, the “Total Cell Count” value (HEK-293T; [2]) was 193 and the “Population Apoptotic (%)” value (HEK-293T; [3]) was 37%. For the same molecule, the “Population Healthy Nuclei (%)” value (HEK-293T; [3]) was 49%, the “Population Hoechst High Intensity Objects (%)” value (HEK-293T; [3]) was 16% and the “Population Membrane Permeable-Phenotype (%)” value (HEK-293T; [3]) was 1%. For the same molecule, the “Population Mitochondria Different-Phenotype (%)” value (HEK-293T; [3]) was 69%, the “Population Mitotic Cells (%)” value (HEK-293T; [3]) was 62% and the “Population Normal (%)” value (HEK-293T; [3]) was 83%. The “Population Pyknosed Nuclei (%)” value (HEK-293T; [3]) was 41%, the “Population Tubulin-Different-Phenotype (%)” value (HEK-293T; [3]) was 28% and the “Total Cell Count” value (HEK-293T; [3]) was 223. The “Population Apoptotic (%)” value (HEK-293T; [4]) was 8%, the “Population Fragmented Nuclei (%)” value (HEK-293T; [4]) was 8% and the “Population Healthy Nuclei (%)” value (HEK-293T; [4]) was 42%. The “Population Hoechst High Intensity Objects (%)” value (HEK-293T; [4]) was 2%, the “Population Membrane Permeable-Phenotype (%)” value (HEK-293T; [4]) was 6% and the “Population Mitochondria Different-Phenotype (%)” value (HEK-293T; [4]) was 14%. For the same molecule, the “Population Mitotic Cells (%)” value (HEK-293T; [4]) was 91%, the “Population Normal (%)” value (HEK-293T; [4]) was 97% and the “Population Pyknosed Nuclei (%)” value (HEK-293T; [4]) was 49%. For the same molecule, the “Population Tubulin-Different-Phenotype (%)” value (HEK-293T; [4]) was 9%, the “Total Cell Count” value (HEK-293T; [4]) was 233 and the “Population Apoptotic (%)” value (HEK-293T; [5]) was 34%. The “Population Fragmented Nuclei (%)” value (HEK-293T; [5]) was 18%, the “Population Healthy Nuclei (%)” value (HEK-293T; [5]) was 30% and the “Population Hoechst High Intensity Objects (%)” value (HEK-293T; [5]) was 11%. The “Population Membrane Permeable-Phenotype (%)” value (HEK-293T; [5]) was 1%, the “Population Mitochondria Different-Phenotype (%)” value (HEK-293T; [5]) was 53% and the “Population Mitotic Cells (%)” value (HEK-293T; [5]) was 65%. The “Population Normal (%)” value (HEK-293T; [5]) was 88%, the “Population Pyknosed Nuclei (%)” value (HEK-293T; [5]) was 51% and the “Population Tubulin-Different-Phenotype (%)” value (HEK-293T; [5]) was 32%. The “Total Cell Count” value (HEK-293T; [5]) was 193, the “Population Apoptotic (%)” value (HEK-293T; [6]) was 21% and the “Population Fragmented Nuclei (%)” value (HEK-293T; [6]) was 8%. The “Population Healthy Nuclei (%)” value (HEK-293T; [6]) was 65%, the “Population Hoechst High Intensity Objects (%)” value (HEK-293T; [6]) was 4% and the “Population Membrane Permeable-Phenotype (%)” value (HEK-293T; [6]) was 10%. The “Population Mitochondria Different-Phenotype (%)” value (HEK-293T; [6]) was 13%, the “Population Mitotic Cells (%)” value (HEK-293T; [6]) was 78% and the “Population Normal (%)” value (HEK-293T; [6]) was 95%. The “Population Pyknosed Nuclei (%)” value (HEK-293T; [6]) was 25%, the “Population Tubulin-Different-Phenotype (%)” value (HEK-293T; [6]) was 28% and the “Total Cell Count” value (HEK-293T; [6]) was 250. The “Population Apoptotic (%)” value (HEK-293T; [7]) was 33%, the “Population Fragmented Nuclei (%)” value (HEK-293T; [7]) was 12% and the “Population Healthy Nuclei (%)” value (HEK-293T; [7]) was 50%. For the same molecule, the “Population Hoechst High Intensity Objects (%)” value (HEK-293T; [7]) was 11%, the “Population Membrane Permeable-Phenotype (%)” value (HEK-293T; [7]) was 4% and the “Population Mitochondria Different-Phenotype (%)” value (HEK-293T; [7]) was 37%. The “Population Mitotic Cells (%)” value (HEK-293T; [7]) was 66%, the “Population Normal (%)” value (HEK-293T; [7]) was 88% and the “Population Pyknosed Nuclei (%)” value (HEK-293T; [7]) was 37%. For the same molecule, the “Population Tubulin-Different-Phenotype (%)” value (HEK-293T; [7]) was 22%, the “Total Cell Count” value (HEK-293T; [7]) was 256 and the “Population Apoptotic (%)” value (HEK-293T; [8]) was 9%. The “Population Fragmented Nuclei (%)” value (HEK-293T; [8]) was 2%, the “Population Healthy Nuclei (%)” value (HEK-293T; [8]) was 68% and the “Population Hoechst High Intensity Objects (%)” value (HEK-293T; [8]) was 3%. For the same molecule, the “Population Membrane Permeable-Phenotype (%)” value (HEK-293T; [8]) was 3%, the “Population Mitochondria Different-Phenotype (%)” value (HEK-293T; [8]) was 11% and the “Population Mitotic Cells (%)” value (HEK-293T; [8]) was 90%. For the same molecule, the “Population Normal (%)” value (HEK-293T; [8]) was 96%, the “Population Pyknosed Nuclei (%)” value (HEK-293T; [8]) was 29% and the “Population Tubulin-Different-Phenotype (%)” value (HEK-293T; [8]) was 19%. For the same molecule, the “Total Cell Count” value (HEK-293T; [8]) was 291, the “Population Apoptotic (%)” value (HEK-293T; [9]) was 45% and the “Population Fragmented Nuclei (%)” value (HEK-293T; [9]) was 21%. The “Population Healthy Nuclei (%)” value (HEK-293T; [9]) was 36%, the “Population Hoechst High Intensity Objects (%)” value (HEK-293T; [9]) was 16% and the “Population Membrane Permeable-Phenotype (%)” value (HEK-293T; [9]) was 1%. The “Population Mitochondria Different-Phenotype (%)” value (HEK-293T; [9]) was 22%, the “Population Mitotic Cells (%)” value (HEK-293T; [9]) was 54% and the “Population Normal (%)” value (HEK-293T; [9]) was 83%. The “Population Pyknosed Nuclei (%)” value (HEK-293T; [9]) was 41%, the “Population Tubulin-Different-Phenotype (%)” value (HEK-293T; [9]) was 24% and the “Total Cell Count” value (HEK-293T; [9]) was 228. The “Population Apoptotic (%)” value (HEK-293T; [10]) was 7%, the “Population Fragmented Nuclei (%)” value (HEK-293T; [10]) was 7% and the “Population Healthy Nuclei (%)” value (HEK-293T; [10]) was 84%. The “Population Hoechst High Intensity Objects (%)” value (HEK-293T; [10]) was 3%, the “Population Membrane Permeable-Phenotype (%)” value (HEK-293T; [10]) was 10% and the “Population Mitochondria Different-Phenotype (%)” value (HEK-293T; [10]) was 4%. The “Population Mitotic Cells (%)” value (HEK-293T; [10]) was 92%, the “Population Normal (%)” value (HEK-293T; [10]) was 96% and the “Population Pyknosed Nuclei (%)” value (HEK-293T; [10]) was 8%. The “Population Tubulin-Different-Phenotype (%)” value (HEK-293T; [10]) was 21%, the “Total Cell Count” value (HEK-293T; [10]) was 472 and the “Population Apoptotic (%)” value (HEK-293T; [11]) was 36%. The “Population Fragmented Nuclei (%)” value (HEK-293T; [11]) was 15%, the “Population Healthy Nuclei (%)” value (HEK-293T; [11]) was 56% and the “Population Hoechst High Intensity Objects (%)” value (HEK-293T; [11]) was 6%. The “Population Membrane Permeable-Phenotype (%)” value (HEK-293T; [11]) was 1%, the “Population Mitochondria Different-Phenotype (%)” value (HEK-293T; [11]) was 14% and the “Population Mitotic Cells (%)” value (HEK-293T; [11]) was 63%. For the same molecule, the “Population Normal (%)” value (HEK-293T; [11]) was 93%, the “Population Pyknosed Nuclei (%)” value (HEK-293T; [11]) was 27% and the “Population Tubulin-Different-Phenotype (%)” value (HEK-293T; [11]) was 11%. The “Total Cell Count” value (HEK-293T; [11]) was 351, the “Population Apoptotic (%)” value (HEK-293T; [12]) was 10% and the “Population Fragmented Nuclei (%)” value (HEK-293T; [12]) was 5%. The “Population Healthy Nuclei (%)” value (HEK-293T; [12]) was 83%, the “Population Hoechst High Intensity Objects (%)” value (HEK-293T; [12]) was 2% and the “Population Membrane Permeable-Phenotype (%)” value (HEK-293T; [12]) was 4%. The “Population Mitochondria Different-Phenotype (%)” value (HEK-293T; [12]) was 3%, the “Population Mitotic Cells (%)” value (HEK-293T; [12]) was 89% and the “Population Normal (%)” value (HEK-293T; [12]) was 97%. The “Population Pyknosed Nuclei (%)” value (HEK-293T; [12]) was 11%, the “Population Tubulin-Different-Phenotype (%)” value (HEK-293T; [12]) was 12% and the “Total Cell Count” value (HEK-293T; [12]) was 593.
